Assay outcomes as filed in PubChem BioAssay.
In the library only some 1.4% were active in any assay of this set; here they are far more common.
TNAP act hiacc: increases human TNAP activity under high phosphate acceptor concentration | P05186 | purified TNAP, CDP-star luminescence, 1 M DEA, 30 min; active compounds read high; 0 = EDTA background, 1 = DMSO-only activity | activation factor at 20 µM | 200,000 tested, under 10 active | AID 1136;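 active means activation factor at least 2 at 20 µM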
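Control set: EDTA negative control, DMSO positive control / Assay system: human TNAP / Quantity: TNAP 1/800 final / Evaluation: TNAP activation factor scaled between EDTA and DMSO control wells / Measured by: luminescent substrate turnover signal / Compound dosing: one dose, 20 µM / Times: 30 min enzyme reaction at room temperature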
TNAP inh no acc: blocks human TNAP activity with no phosphate acceptor present; P05186; inhibition, % at 20 µM; 200,000 tested, 0.26% active; purified TNAP, CDP-star luminescence, 30 min;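 active means tissue-nonspecific alkaline phosphatase inhibition above about 50% at 20 µM in the single-dose screen, limit read from the data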;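 further: 0% = DMSO negative control and 100% = EDTA positive control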
CHT PAM: allosterically activates the human high affinity choline transporter | CHT-expressing cells, membrane potential dye, choline EC20; active compounds read high; LV-AA mutant CHT in HEK293 cells | 310,000 tested, 0.49% active | B-score at 10 µM;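 active means initial fluorescence not abnormally high and integrated response B-score, plate-corrected, over 3 SD above library mean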
Target sequence (Q9GZV3 whole entry, looked up): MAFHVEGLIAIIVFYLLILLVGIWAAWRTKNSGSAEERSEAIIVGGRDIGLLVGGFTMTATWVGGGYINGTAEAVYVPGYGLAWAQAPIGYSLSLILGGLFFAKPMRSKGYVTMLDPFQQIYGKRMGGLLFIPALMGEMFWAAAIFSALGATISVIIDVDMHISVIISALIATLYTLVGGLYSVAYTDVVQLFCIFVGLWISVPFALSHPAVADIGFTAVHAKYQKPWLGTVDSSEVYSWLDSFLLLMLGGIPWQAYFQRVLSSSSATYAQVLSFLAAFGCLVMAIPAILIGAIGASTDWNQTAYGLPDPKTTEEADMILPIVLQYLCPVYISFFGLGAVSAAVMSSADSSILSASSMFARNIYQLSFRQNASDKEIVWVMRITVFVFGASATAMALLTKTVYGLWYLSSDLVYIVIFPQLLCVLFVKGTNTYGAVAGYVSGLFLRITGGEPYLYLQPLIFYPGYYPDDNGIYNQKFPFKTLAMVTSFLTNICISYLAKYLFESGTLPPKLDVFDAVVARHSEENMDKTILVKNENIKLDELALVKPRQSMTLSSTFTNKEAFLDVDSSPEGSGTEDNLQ
CHT inh: inhibits the human high affinity choline transporter. Q9GZV3. CHT-expressing cells, membrane potential dye, choline response; active compounds read low. B-score at 10 µM. 310,000 tested, 0.86% active. AID 488975;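 active means B-score over 3 SD under the library average, and starting fluorescence ratio not unusually high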;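 further: choline stimulus applied at its EC90 after an EC20 pre-addition; B-score computed on integrated fluorescence ratio after choline addition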
TNAP inh hi DEA: TNAP (human) inhibition, high acceptor | P05186 | purified TNAP, CDP-star luminescence, 1 M DEA | inhibition, % at 20 µM | 200,000 tested, 0.03% active;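 active means over 50% inhibition of tissue-nonspecific alkaline phosphatase at 20 µM in the single-dose screen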;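 further: plate controls were DMSO wells for no effect and EDTA-quenched wells as full inhibition for full effect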
ABCB6 inh MLPCN: human ABCB6 transporter inhibition. 360,000 tested, 0.19% active. K562-ABCB6 porphyrin accumulation, flow cytometry, 1 h; active compounds read low. Q9NP58. fluorescence ratio to DMSO, % at 10 µM;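 active means fluorescence ratio to DMSO below 75%, the collection mean minus 3 SD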;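 further: signal is porphyrin accumulated inside mitochondria; 100% equals median channel fluorescence of DMSO control wells; lower ratio means ABCB6 inhibition with less porphyrin fluorescence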
CHT block conf: human CHT inhibition, confirmatory screen; CHT-expressing cells, choline membrane potential dye; LV-to-AA substituted CHT, HEK293 cells; 2,400 tested, 70% active; shares compounds with CHT inh; CHT activity remaining % of control (active compounds read low), % at 10 µM;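 active means choline transporter activity left, mean of duplicates at 10 µM, below buffer-only control mean minus 3 SD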;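 further: depolarization triggered by choline at its EC90 following an EC20 pre-addition; 0% = hemicholinium-3 full block and 100% = buffer-only control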
HEK293 MPD ctr: CHT inhibitor counter-screen hit in parental HEK293 cells | membrane potential ratio readout (active if shifted either direction beyond buffer ±3SD; no single direction) at 10 µM | 2,400 tested, 4% active | shares compounds with CHT inh | AID 493222 | membrane potential dye, choline response; active = decrease or increase beyond buffer ±3SD;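 further: parental cells lack the transporter so any hit is non-specific; ratio is peak minus trough fluorescence over baseline after EC90 choline challenge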
* marks the source's active call; other numbers are inactive results; i = inactive; / = not tested or not shown.

SMILES | TNAP act hiacc | TNAP inh no acc | CHT PAM | CHT inh | TNAP inh hi DEA | ABCB6 inh MLPCN | CHT block conf | HEK293 MPD ctr
CCc1ccccc1NC(=O)c1ccc(CN2CCC(Cc3ccccc3)CC2)cc1 | 1.1 | -6 | i | -9.6* | -8 | 93 | 48%* | i
COc1ccc(C(CNC(=O)CSc2ccccc2F)N2CCOCC2)cc1 (configuration not stated) | / | / | i | i | / | 99 | / | /
CC(NC(=O)c1ccc(F)cc1)c1ccc2c(c1)CCCC2 (configuration not stated) | 1 | -17 | i | -6.2* | -4 | 95 | 41%* | i
CCCN(CC(=O)Nc1ccc(F)c(F)c1F)C(=O)Cn1c(=O)cnc2ccccc21 | / | / | i | -11* | / | 100 | 8.6%* | i
CCOc1cc(/C=N/NC(=O)CN2CCCCC2)ccc1OCc1ccc(Cl)cc1 | 1 | -5 | i | i | -3 | 99 | / | /
COC(=O)c1nc(Cl)c(Cl)c(N)c1Cl | 1 | -13 | i | i | -5 | 99 | / | /
COc1cc(NC(=O)c2cccs2)c(OC)cc1NC(=O)CCC(=O)Nc1ccc2ncccc2c1 | 1.1 | -10 | / | / | -7 | 86 | / | /
CCOC(=O)N1CCN(C(=O)C(c2ccccc2)c2ccccc2)CC1 | 1.1 | -13 | i | -6.5* | -9 | 104 | i | -11*
O=C(CSc1nnc(-c2ccc(O)cc2)n1Cc1ccco1)N1CCc2ccccc2C1 | 1.1 | -13 | i | -5.8* | -10 | 93 | i | i
CCCn1nc([N+](=O)[O-])c(C(C#N)c2nc3ccccc3s2)c(Cl)c1=O (configuration not stated) | 0.7 | 32 | i | -14* | 32 | 91 | 17%* | i
O=C(NNC1=C(C(=O)C(F)(F)F)CCC1)c1cccnc1 | 1 | 12 | i | i | 2 | 102 | / | /
COc1ccccc1CC(=O)NC1CCCc2ccccc21 (configuration not stated) | 1.1 | -4 | i | i | -6 | 111 | / | /
CCCC(=O)Nc1cccc(NC(=O)c2ccc([N+](=O)[O-])cc2Cl)c1 | 1 | -5 | i | -6.6* | 1 | 98 | 61%* | i
CC(C)c1ccc(/C=C/c2ccc(=O)n(C)n2)cc1 | 1 | -11 | i | -6.9* | -5 | 96 | i | i
CC(Sc1nncn1C)C(=O)Nc1ccc2ccccc2c1 (configuration not stated) | / | / | / | / | / | 101 | / | /
COc1c(N2CCN(C(=S)Nc3ccc(F)cc3)C(C)C2)c(F)cc2c(=O)c(C(=O)O)cn(C3CC3)c12 (configuration not stated) | 1.1 | 0 | i | i | -5 | 105 | / | /
O=C(CCCN1C(=O)NC2(CCCC2)C1=O)Nc1cccc(S(=O)(=O)N2CCOCC2)c1 | / | / | / | / | / | 96 | / | /
COc1ccc(S(=O)(=O)Nc2ccc(-n3cnnn3)cc2)cc1[N+](=O)[O-] | / | / | / | / | / | 98 | / | /
CCOc1ccc(NC(=O)c2cccc(NC(=O)c3ccccc3)c2)cc1 | / | / | i | i | / | 100 | / | /
CC(=O)c1ccc(S(=O)(=O)NCCOc2ccccc2)cc1 | / | / | / | / | / | 96 | / | /
C=CCn1c(SCc2c(C)noc2C)nc2cc(C(=O)O)ccc2c1=O | / | / | i | i | / | 96 | / | /
Cc1ccc2nsnc2c1S(=O)(=O)N1CCN(CCc2ccccc2)CC1 | 1 | -8 | i | -11* | 0 | 98 | 41%* | i
CCC(=O)N1CCc2cc(Br)cc(S(=O)(=O)NC3CCN(Cc4ccccc4)CC3)c21 | / | / | i | -9* | / | 101 | 38%* | 3.2*
O=C(Cn1ncc2c1-c1ccccc1OC2)N(Cc1ccco1)C1CCCCC1 | 1.1 | 30 | i | -4.9* | -6 | 99 | i | i
COc1ccc(-c2[nH]ncc2CN2C[C@@H]3CCC[C@H]2C3)c(F)c1 | 1.1 | 76* | i | i | -7 | 98 | / | /
